Compound activity (PubChem BioAssay)
Compounds with a hit are over-represented: about 2.2% of the library has one in this group of screens.
eIF4E 4G PPI = eIF4E–eIF4G protein interaction inhibitors, primary screen, biochemical, uHTS, TR-FRET, eIF4GI fragment | 220,000 compounds, 0.37% hits | AID 782, 2007 | inhibition, % at 21.7 µM | Eukaryotic translation initiation factor 4E (Mus musculus) + Eukaryotic translation … | TR-FRET eIF4E-eIF4GI(517-606) binding, 2 h;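 active = inhibition above about 30%, limit read from the data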;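 note: 0% = full FRET control wells and 100% = background wells lacking eIF4GI fragment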
p97 ATPase inh = inhibitors of human p97 ATPase, primary screen, biochemical; 220,000 compounds, 0.42% hits; recombinant p97 ATPase, Kinase-Glo ATP luminescence, 3 h; inhibition, % at 8 µM; AID 1481, 2009; in the data active = inhibition above about 15%;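 note: 0% = DMSO vehicle and 100% = wells lacking enzyme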
Target sequence (P55072 whole entry, looked up): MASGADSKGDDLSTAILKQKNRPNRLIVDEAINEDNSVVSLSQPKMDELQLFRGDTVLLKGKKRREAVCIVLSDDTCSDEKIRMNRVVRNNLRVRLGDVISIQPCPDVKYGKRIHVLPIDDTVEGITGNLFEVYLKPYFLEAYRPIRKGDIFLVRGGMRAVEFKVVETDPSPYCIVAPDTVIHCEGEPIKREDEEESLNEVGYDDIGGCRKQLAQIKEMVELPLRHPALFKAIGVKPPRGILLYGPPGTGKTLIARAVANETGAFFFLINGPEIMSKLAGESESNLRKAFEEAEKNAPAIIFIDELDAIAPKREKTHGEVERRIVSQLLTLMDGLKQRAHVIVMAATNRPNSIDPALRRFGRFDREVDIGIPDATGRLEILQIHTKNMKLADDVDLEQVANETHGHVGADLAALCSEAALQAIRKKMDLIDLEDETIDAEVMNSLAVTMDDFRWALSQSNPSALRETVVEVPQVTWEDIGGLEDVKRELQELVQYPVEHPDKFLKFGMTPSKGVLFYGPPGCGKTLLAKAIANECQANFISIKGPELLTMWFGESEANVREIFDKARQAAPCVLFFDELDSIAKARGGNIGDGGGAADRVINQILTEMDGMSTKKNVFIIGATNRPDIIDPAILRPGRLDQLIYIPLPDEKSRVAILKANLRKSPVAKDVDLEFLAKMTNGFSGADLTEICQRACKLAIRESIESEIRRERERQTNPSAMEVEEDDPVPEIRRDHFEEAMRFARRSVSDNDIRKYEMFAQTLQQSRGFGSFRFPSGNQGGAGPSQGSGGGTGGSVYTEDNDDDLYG
Biofilm kill mix = clotrimazole potentiators killing C. albicans biofilm, primary screen, 4-compound mixtures; inhibition, % at 7.6 µM; AID 1242, 2008; C. albicans biofilm persisters + clotrimazole, fluorescence viability; primary screen in compound mixtures of four per well; 120,000 compounds, 0.02% hits;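 active = inhibition above 30.3% in the primary screen of four-compound pools, then above 30% when the compound was retested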;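 note: compounds exposed to preformed 24 h biofilms for 48 h; 0% = untreated biofilm control and 100% = clotrimazole plus chlorhexidine kill blank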
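Incubation: 24 h biofilm formation, then 48 h compound exposure, 37 °C | Material: C. albicans biofilms | Buffer or medium: RPMI/MOPS medium, pH 7.0 | Measured by: 2-h Alamar Blue fluorescence, 535/590 nm excitation/emission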
14-3-3 Bad PPI = inhibitors of 14-3-3 zeta/Bad binding, primary screen, biochemical, TR-FRET, bovine 14-3-3 zeta | 14-3-3 protein zeta/delta (Bos taurus), P63103 | TR-FRET 14-3-3zeta/Dy647-pBad peptide displacement, 1 h | inhibition, % at 21.7 µM | 220,000 compounds, 0.71% hits | AID 781, 2007;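 active = inhibition above about 70%, limit read from the data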;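 note: 0% = full 14-3-3 plus peptide FRET controls and 100% = background without 14-3-3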
PERK inh = block of dimerizer-induced PERK translation repression, primary screen, PERK inhibitor project, CHO PERK-DD cells, SEAP luminescence, HTS | 220,000 compounds, 0.17% hits | CHO PERK-DD fusion, SEAP luminescence translation reporter | AID 1416, 2008 | Eukaryotic translation initiation factor 2-alpha kinase 3 (Homo sapiens), Q9NZJ5 | inhibition, % at 5.6 µM;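 active = inhibition above the mean inhibition of all tested compounds plus 3 SD, set separately per screening campaign, cut at about 2.9% in these data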;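 note: PERK kinase domain activated by AP20187 dimerizer at 100 nM; 0% = DMSO with dimerizer and 100% = rapamycin at 8.4 µM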
Hck-Nef inh = inhibitors of Nef-activated human Hck kinase, primary screen, biochemical, Z-Lyte FRET, 384-well, Hck-YEEI. Tyrosine-protein kinase HCK (Homo sapiens), P08631. Recombinant Hck-YEEI plus Nef, Z-Lyte FRET kinase assay. inhibition, % at 20 µM. 220,000 compounds, 0.68% hits. AID 463187, 2010;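 active = Hck-Nef kinase inhibition above about 50%, limit read from the data; inactive = inhibition below that limit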;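 note: 0% = DMSO with Hck plus Nef and 100% = Hck alone without Nef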
Hck-Nef confirm = retest of Hck:Nef kinase inhibitor hits, confirmation, biochemical, Z-Lyte FRET, 384-well, p-Tyr peptide counterscreen. shares compounds with Hck-Nef inh. Recombinant Hck-YEEI:Nef, Z-Lyte FRET kinase assay. calls only at 10 µM. 1,300 compounds, 28% hits;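 active = average inhibition of at least 50%, with Z-scores no higher than 3 in both the phospho-tyrosine peptide and fluorescence counterscreens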
Active calls of the source: *; i = inactive; / = no result shown; + = active, no number.

SMILES | eIF4E 4G PPI | p97 ATPase inh | Biofilm kill mix | 14-3-3 Bad PPI | PERK inh | Hck-Nef inh | Hck-Nef confirm
COC(=O)c1ccc(CSc2nnc(NC(C)C)s2)o1 | -5 | 6 | 11 | -8 | 0 | -1 | /
c1ccc(Nc2ccnc(Nc3ccccc3)n2)cc1 | 4 | 1 | 27 | 4 | -1 | 101* | +
COc1ccc2oc(/C=C/N(C)C)c(C(=O)c3ccc(Cl)cc3)c2c1 | 8 | -1 | / | -13 | 1 | 98* | i
O=C1CS/C(=N/N=C/c2c[nH]c3ccccc23)N1 | -6 | -1 | 27 | -2 | 0 | 8 | /
COc1ccc(CCNc2c3ccccc3nc3ccccc23)cc1OC | 5 | 7 | 15 | 0 | -2 | 56* | i
Cc1cc(C)cc(NC(=O)c2ccccc2CC[N+](=O)[O-])c1 | 76* | -3 | / | 0 | -1 | 1 | /
COCCN1C=C(C(=O)OC)C(c2ccc3c(c2)OCO3)C(C(=O)OC)=C1 | 6 | 0 | / | -3 | 0 | 33 | /
COc1cccc(C(=O)N2CCN(C3CCC(c4ccccc4)CC3)CC2)c1 (stereo not drawn) | 6 | -7 | / | 75* | 0 | 6 | /
O=C(NCc1ccccn1)C(=O)Nc1cccc2ccccc12 | 4 | 3 | -5 | -11 | 0 | 1 | /
O=c1[nH][nH]cc1C=Nc1ccc(Oc2ccccc2)cc1 | 3 | 5 | 10 | -15 | 2 | 164* | +
Cn1nccc1C(=O)Nc1sc2c(c1C(N)=O)CCCC2 | -3 | 2 | 11 | -1 | 0 | 68* | i
CCC(c1nnnn1Cc1ccccc1)N1CCN(c2ccc(OC)cc2)CC1 (stereo not drawn) | 3 | -2 | -4 | -10 | 0 | 23 | /
Cc1cc(NC(=O)c2cccs2)n(-c2nc3ccccc3[nH]2)n1 | 1 | 1 | 15 | 37 | 0 | 85* | i
Cc1noc(/C=C/c2ccco2)c1S(=O)(=O)N1CCC(C(=O)N2CCc3ccccc3C2)CC1 | -3 | 6 | / | -4 | 0 | 51* | i
CCOc1ccc2c(c1)nc(SCC(=O)c1ccc(Br)s1)n2C | -20 | -6 | / | 41 | -2 | -1 | /
CCOc1cc(/C=N/NC(=O)c2ccc(-c3csc(Nc4ccc(C)cc4)n3)cc2)ccc1OCC(=O)O | 31* | 2 | 19 | 75* | 2 | 52* | i
CC(=O)COc1nc2c(c(-c3ccco3)c1C#N)CCc1ccccc1-2 | 0 | 3 | 21 | 2 | 0 | 56* | i
COc1ccccc1C(=O)Oc1cc(N)n(S(=O)(=O)c2ccccc2)n1 | -4 | 7 | -7 | 29 | 0 | 107* | i
O=C(Nc1ccccc1)c1cc([N+](=O)[O-])ccc1NCc1cccnc1 | -5 | 3 | 12 | -2 | -1 | 2 | /
N=C1/C(=C\c2ccc(-c3cccc(C(=O)O)c3)o2)C(=O)N=C2SC=C(c3ccccc3)N12 | 65* | 9 | 17 | 94* | 0 | 64* | +
COc1ccccc1NS(=O)(=O)c1cccc(-n2c(O)c(C=Nc3ccccc3C(=O)O)c3ccccc3c2=O)c1 | 4 | -7 | 3 | 9 | 0 | 62* | i
COc1cccc(C2Nc3c(F)cc(Br)cc3C3C=CCC32)c1OC (stereo not drawn) | 0 | 2 | 11 | -20 | 1 | 1 | /
S=C(NCc1ccco1)Nc1ccccc1Cl | -4 | -3 | 10 | -7 | 1 | 94* | i
Cc1ccc(-c2nnc(N3CCCCC3)c3ccccc23)cc1S(=O)(=O)NCC1CCCO1 (stereo not drawn) | 3 | -6 | / | -8 | -3 | 0 | /
O=C1CC(NN2CCCCC2)C(=O)N1c1ccccc1 (stereo not drawn) | -4 | 2 | 6 | -9 | 1 | -1 | /
SMILES | eIF4E 4G PPI | p97 ATPase inh | Biofilm kill mix | 14-3-3 Bad PPI | PERK inh | Hck-Nef inh | Hck-Nef confirm
COc1ccc(-n2c(N)c(C(=O)NCc3ccco3)c3nc4ccccc4nc32)cc1 | -16 | -2 | / | 6 | -1 | 69* | i
Cc1cc(SCC(=O)OCC(=O)c2c(N)n(C)c(=O)n(C)c2=O)c(C)cc1Br | 0 | 1 | 8 | -11 | 0 | 55* | i
Cc1noc(NC(=O)c2c(-c3c(Cl)cccc3Cl)noc2C)c1[N+](=O)[O-] | 2 | 3 | 19 | -10 | 0 | 8 | /
CC(C)N1CN(c2ccccc2)C(=S)N(c2ccccc2)C1 | 0 | 1 | 16 | -4 | 2 | 7 | /
CC(=O)Nc1ccc(-c2csc(NC(=O)C3CC(=O)N(c4ccc5c(c4)OCCO5)C3)n2)cc1 (stereo not drawn) | -3 | 11 | 9 | 5 | 1 | 51* | i
Cc1ccc(-n2c(O)c(C=Nc3ccccc3-c3n[nH]c(=S)[nH]c3=O)c3ccccc3c2=O)cc1C | 9 | 0 | 3 | -5 | 0 | 84* | +
Cc1ccc(-n2nc(-c3cccnc3)cc2C(=O)N2CCOCC2)c(C)c1 | 5 | 3 | / | -12 | -2 | 1 | /
COc1ccc(-c2csc(NC(=S)NC(=O)/C=C/c3ccco3)n2)cc1Br | 11 | 3 | 18 | 17 | 2 | 78* | i
COc1cc2ncnc(NCc3cccs3)c2cc1OC | 2 | 0 | 16 | -1 | 2 | 57* | i
CCOC(=O)c1cc(C(=O)Nc2ccc(C)c(F)c2)nn1C | -5 | -1 | / | -3 | 1 | 106* | i
Cc1ccc(-n2nc(-c3ccco3)cc2C(=O)O)c(C)c1 | 40* | -3 | 16 | 65 | 1 | 55* | i
N#C/C(=C\c1ccc2c(c1)OCO2)C(N)=S | -2 | 12 | 9 | -6 | 1 | 7 | /
O=C(c1ccccc1)N1CCN(Cc2ccccc2C(F)(F)F)CC1 | 2 | 1 | 16 | 44 | 0 | 9 | /
O=C1NN(c2cccc(Br)c2)C(=O)/C1=C/c1ccc(-c2cc([N+](=O)[O-])ccc2O)o1 | 34* | 35* | 18 | 80* | 2 | 98* | +
